From ChEMBL document CHEMBL1138363, “N,N'-dihydroxyamidines: a new prodrug principle to improve the oral bioavailability of amidines” (J Med Chem, 2007)

Columns and labels:
Conditions in all cases: in vivo
[1] = system: Sus scrofa; experiment: Clearance in po dosed pig; format: ADME, organism-based
How it was run: (§1)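 Prodrug given orally to three pigs at 10 mg/kg body weight. Heparinized blood samples were centrifuged at 1500g for 10 min at 4 °C, stored at -80 °C and worked up by solid-phase extraction. Some samples were pretreated with β-glucuronidase/sulfatase. Benzamidine and benzamidoxime were measured in plasma by HPLC. Pharmacokinetic parameters were estimated for each pig from the plasma concentration-time curves.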

[2] = system: Sus scrofa; experiment: Volume of distribution in po dosed pig; format: ADME, organism-based; how it was run: as §1
[3] = system: Sus scrofa; experiment: AUC in po dosed pig; format: ADME, organism-based, Plasma; how it was run: as §1
[4] = Half life in po dosed pig; format: ADME, organism-based, Sus scrofa; how it was run: as §1
[5] = Tmax in po dosed pig; format: ADME, organism-based, Sus scrofa; how it was run: as §1
[6] = Oral bioavailability in pig; format: ADME, organism-based, Sus scrofa; how it was run: as §1
[7] = system: Sus scrofa; experiment: Plasma concentration in pig at 10 mg/kg, po; format: ADME, organism-based; design: dose 10 mg/kg, route oral; how it was run: as §1
[8] = Cmax in po dosed pig; format: ADME, organism-based, Sus scrofa; design: route oral; how it was run: as §1
[9] = Mean resident time in po dosed pig; format: ADME, organism-based, Sus scrofa; how it was run: as §1

CL [1] [mL/min/kg] | Vd [2] [L/kg] | AUC [3] [µM·h] | half-life [4] [h] | Tmax [5] [h] | bioavailability [6] [%] | concentration [7] [µM] | Cmax [8] [µM] | MRT [9] [h] | Structure (SMILES)
30 | 7.91 | 98.7 | 3.7 | 2 | 91 | 13.7 | 13.7 | 6.16 | N=C(N)c1ccccc1 [BENZAMIDINE]
– | – | – | – | – | – | 0.4 | – | – | NC(=NO)c1ccccc1 [BENZAMIDOXIME]
